The source made the active and inactive calls. The calls are words filed in the database; no cut-off is given here.
Experiments:
Cell membrane [1] = assay: Induction of membrane disruption in bacterial inner membrane mimic DOPC/DOPG (7:3) large unilamellar vesicles assessed as induction of dye leakage at 50 ug/ml measured after 100 mins by calcein dye based analysis; format: subcellular; settings: dose 50.0 µg/ml
Summary of the method: (§1)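 LUVs loaded with calcein: DOPC/DOPG 7:3 w/w (bacterial mimic) or DOPC/cholesterol 10:1 w/w (mammalian mimic). Mixed 1:1 by volume with peptide at 5, 10, 20, 30 or 50 μg/mL. Fluorescence (ex 490/em 520 nm) read every 10 min for 100 min. Leakage expressed relative to 10% Triton X-100 lysis (100%), after subtracting liposome background. Triplicate.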

HepaRG [2] = assay: Antiproliferative activity human HepaRG cells assessed as reduction in cell viability at 250 ug/ml incubated for 24 hrs by MTS assay; format: functional; settings: dose 250 µg/ml
Summary of the method: (§2)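 Cells seeded at 10,000 per well 24 h before treatment. Media: MRC-5 and HEK293 in DMEM with 10% FBS; HepaRG in William's E with GlutaMAX; HEKa in Dermal Cell Basal medium plus keratinocyte growth kit. Peptide at 10–250 μg/mL in triplicate for 24 h, 37 °C, 5% CO2. MTS added for 2 h, then A490 read. Survival is blank-corrected OD as % of untreated control.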

Escherichia coli [3] = assay: Antibacterial activity against Escherichia coli ATCC 25922 assessed as fold increase in MIC incubated for 24 hrs in presence of Mg2+ ions by CLSI based broth microdilution method; format: functional
Summary of the method: (§3)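 E. coli MICs by CLSI broth microdilution in cation-adjusted Mueller Hinton broth. […] Inoculum was 10^6 CFU/mL with 2-fold serial peptide dilutions, incubated 24 h at 37 °C. MIC is the lowest concentration inhibiting growth. Three independent assays, each in triplicate.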

[4] = Antiproliferative activity human HEKa cells assessed as reduction in cell viability at 50 ug/ml incubated for 24 hrs by MTS assay; format: functional; settings: dose 50 µg/ml; summary of the method: as §2
Cell membrane [5] = assay: Induction of membrane disruption in bacterial inner membrane mimic DOPC/DOPG (7:3) large unilamellar vesicles assessed as induction of dye leakage at 5 ug/ml measured after 100 mins by calcein dye based analysis; format: subcellular; settings: dose 5.0 µg/ml; summary of the method: as §1
Cell membrane [6] = assay: Disruption of cell membrane in Escherichia coli ATCC BAA-2452 assessed as increase in PI fluorescence intensity measured after 1 hrs by PI staining based flow cytometric analysis
Summary of the method: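 Mid-log E. coli ATCC BAA-2452 grown in Mueller Hinton broth, washed thrice and resuspended at 10^7 CFU/mL in 10 mM Tris pH 7.4. […] Controls: PBS (negative) and 10% Triton X-100 (positive). Triplicate; two-tailed unpaired t-test.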

Staphylococcus aureus [7] = assay: Bactericidal activity against methicillin resistant Staphylococcus aureus ATCC BAA 1556 assessed as inhibition of bacterial growth at MIC incubated for 4 hrs by Time kill assay; format: functional
Summary of the method: (§4)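 Aliquots taken every 30 min for 4 h and plated on agar for viable colony counts. Two independent experiments in triplicate.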

HEK293 = assay: Antiproliferative activity human HEK293 cells assessed as reduction in cell viability at 250 ug/ml incubated for 24 hrs by MTS assay; format: functional; settings: dose 250 µg/ml; summary of the method: as §2
Staphylococcus aureus [8] = assay: Bactericidal activity against methicillin resistant Staphylococcus aureus ATCC BAA 1556 assessed as inhibition of bacterial growth at 4 times of MIC incubated for 4 hrs by Time kill assay; format: functional; summary of the method: as §4
Cell membrane [9] = assay: Disruption of cell membrane in methicillin resistant Staphylococcus aureus ATCC BAA 1556 assessed as increase in PI fluorescence intensity at 4 times of MIC measured after 1 hrs by PI staining based flow cytometric analysis
Summary of the method: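 Mid-log cells grown in Mueller Hinton broth, washed in 10 mM Tris pH 7.4, 10^7 CFU/mL, treated at MIC and 4× MIC for 1 h. Pelleted, washed, PI-stained for 15 min at 37 °C in the dark, then counted by flow cytometry for % PI-positive cells. PBS-treated cells as negative control, 10% Triton X-100 as positive control. Run in triplicate; two-tailed unpaired t-test.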

Staphylococcus aureus [10] = assay: Antibacterial activity against methicillin resistant Staphylococcus aureus ATCC BAA 1556 assessed as fold increase in MIC incubated for 24 hrs in presence of Mg2+ ions by CLSI based broth microdilution method; format: functional
Summary of the method: (§5)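 CLSI broth microdilution. Overnight cultures diluted in cation-adjusted Mueller Hinton broth to 10^6 CFU/mL, mixed 1:1 with 2-fold serial peptide dilutions, 24 h at 37 °C. […] MIC is the lowest concentration inhibiting growth. Three independent assays in triplicate.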

Cell membrane [11] = assay: Disruption of cell membrane in methicillin resistant Staphylococcus aureus ATCC BAA 1556 assessed as cell membrane perturbation at 4 times of MIC measured after 1 hrs by DAPI and PI double staining based fluorescence microscopic analysis
Summary of the method: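 Mid-log cells washed in PBS (10 mM, pH 7.3), 10^7 CFU/mL, treated at MIC and 4× MIC for 1 h. Pelleted and washed, then stained with PI for 15 min at 37 °C in the dark, then DAPI for 15 min at 37 °C in the dark. Untreated controls. Imaged by fluorescence microscopy, 60× oil objective.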

Staphylococcus aureus [12] = assay: Bactericidal activity against methicillin resistant Staphylococcus aureus ATCC BAA 1556 assessed as inhibition of bacterial growth at MIC to 4 times of MIC by Time kill assay; format: functional, organism-based; settings: time 4.0 hrs, TDE = time-dependent effect; summary of the method: as §4
Cell membrane [13] = assay: Disruption of cell membrane in Escherichia coli ATCC BAA-2452 assessed as cell membrane perturbation at 4 times of MIC measured after 1 hrs by PI and DAPI double staining based fluorescence microscopic analysis
Summary of the method: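 Mid-log E. coli ATCC BAA-2452 was washed three times in PBS (10 mM, pH 7.3). Cells at 10^7 CFU/mL were exposed to agent at MIC or 4× MIC for 1 h, then pelleted at 3000g and washed. Staining was PI for 15 min, then DAPI for 15 min, both at 37 °C in the dark. Untreated cells were processed alike. Imaged by fluorescence microscopy with 60× oil objective.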

Staphylococcus aureus [14] = assay: Antibacterial activity against methicillin resistant Staphylococcus aureus ATCC BAA 1556 assessed as fold increase in MIC incubated for 24 hrs in presence of NH4+ ions by CLSI based broth microdilution method; format: functional; summary of the method: as §5
Staphylococcus aureus [15] = assay: Antibacterial activity against methicillin resistant Staphylococcus aureus ATCC BAA 1556 assessed as fold increase in MIC incubated for 24 hrs in presence of K+ ions by CLSI based broth microdilution method; format: functional; summary of the method: as §5
HepaRG [16] = assay: Antiproliferative activity human HepaRG cells assessed as reduction in cell viability at 50 ug/ml incubated for 24 hrs by MTS assay; format: functional; settings: dose 50 µg/ml; summary of the method: as §2
Escherichia coli [17] = assay: Antibacterial activity against Escherichia coli ATCC 25922 assessed as fold increase in MIC incubated for 24 hrs in presence of NH4+ ions by CLSI based broth microdilution method; format: functional; summary of the method: as §3
MRC5 = assay: Antiproliferative activity human MRC5 cells assessed as reduction in cell viability at 250 ug/ml incubated for 24 hrs by MTS assay; format: functional; settings: dose 250 µg/ml; summary of the method: as §2
Cell membrane [18] = assay: Induction of membrane disruption in bacterial inner membrane mimic DOPC/DOPG (7:3) large unilamellar vesicles assessed as induction of dye leakage measured upto 100 mins by calcein dye based analysis; format: subcellular; settings: dose 5-50 µg/ml; summary of the method: as §1

Row | Substance | Activity (Cell membrane [1]) [%] | Activity (HepaRG [2]) [%] | fold change (FC) (Escherichia coli [3]) | Activity [4] [%] | Activity (Cell membrane [5]) [%] | Activity (Cell membrane [6]) | inhibition (INH) (Staphylococcus aureus [7]) [%] | Activity (HEK293) [%] | inhibition (INH) (Staphylococcus aureus [8]) [%] | Activity (Cell membrane [9]) [%] | fold change (FC) (Staphylococcus aureus [10]) | Activity (Cell membrane [11]) | inhibition (Staphylococcus aureus [12]) | Activity (Cell membrane [13]) | fold change (FC) (Staphylococcus aureus [14]) | fold change (FC) (Staphylococcus aureus [15]) | Activity (HepaRG [16]) [%] | fold change (FC) (Escherichia coli [17]) | Activity (MRC5) [%] | Activity (Cell membrane [18])
1 | H-RWLRRWLRWWRR-NH2 | 80 | <30 | 2 | <60 | 30 | Dose-Dependent Effect | 75 | <30 | 100 | 75 | 2 | Active | Tde | Active | 2 | 2 | <60 | 2 | <30 | Dose-Dependent Effect
2 | H-KWLKKWLKWWKK-NH2 | 80 | >60 | 2 | >75 | 30 | Dose-Dependent Effect | 75 | >60 | 100 | 75 | 2 | Active | Tde | Active | 2 | 2 | >75 | 2 | >60 | Dose-Dependent Effect
